Test results published in ChEMBL document CHEMBL5303300, “EUbOPEN Chemogenomics Library - Multiplex” (2023).
Values joined by “and” are separate entries in the source; they are usually repeats but may differ in a detail not shown here. Equal entries are not always repeated.

Test system: Fibroblast
Assay: Multiplex assay against human fibroblast
Format: toxicity, cell-based
Conditions: number of replicates 2
Method in brief: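 Live cells carried four stains from seeding: Hoechst33342, BioTracker Green Microtubule Cytoskeleton Dye, MitoTracker Red and Annexin V Alexa Fluor 680. They were imaged on a CQ1 microscope at 37°C and 5% CO2 after compound addition. Using CellPathfinder machine-learning gating, cells were split into Hoechst high-intensity objects or normal cells, normal cells into healthy, pyknosed or fragmented nuclei, and pyknosed cells into mitotic or apoptotic; tubulin, mitochondrial-mass and membrane-permeability phenotypes are per cents of healthy-nucleus cells.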

[1] = 12 h, 1 µM, compound concentration 1 uM
[2] = 12 h, 10 µM, compound concentration 10 uM
[3] = 24 h, 1 µM, compound concentration 1 uM
[4] = 24 h, 10 µM, compound concentration 10 uM
[5] = 48 h, 1 µM, compound concentration 1 uM
[6] = 48 h, 10 µM, compound concentration 10 uM

CC(C)c1cc(-c2ccc(F)c3ccccc23)nc(N)n1
Population Apoptotic (%) [1]: 33% | Population Fragmented Nuclei (%) [1]: 14% and 15% | Population Healthy Nuclei (%) [1]: 70% and 65% | Population Hoechst High Intensity Objects (%) [1]: 1% and 0% | Population Membrane Permeable-Phenotype (%) [1]: 5% and 8% | Population Mitochondria Different-Phenotype (%) [1]: 0% and 3% | Population Mitotic Cells (%) [1]: 66% | Population Normal (%) [1]: 98% and 100% | Population Pyknosed Nuclei (%) [1]: 15% and 18% | Population Tubulin-Different-Phenotype (%) [1]: 16% and 14% | Total Cell Count [1]: 161 and 144 | Population Apoptotic (%) [2]: 38% | Population Fragmented Nuclei (%) [2]: 11% and 16% | Population Healthy Nuclei (%) [2]: 75% and 71% | Population Hoechst High Intensity Objects (%) [2]: 0% | Population Membrane Permeable-Phenotype (%) [2]: 7% | Population Mitochondria Different-Phenotype (%) [2]: 0% and 2% | Population Mitotic Cells (%) [2]: 61% | Population Normal (%) [2]: 100% | Population Pyknosed Nuclei (%) [2]: 12% | Population Tubulin-Different-Phenotype (%) [2]: 12% | Total Cell Count [2]: 140 and 174 | Population Apoptotic (%) [3]: 47% and 40% | Population Fragmented Nuclei (%) [3]: 14% and 15% | Population Healthy Nuclei (%) [3]: 71% and 67% | Population Hoechst High Intensity Objects (%) [3]: 0% | Population Membrane Permeable-Phenotype (%) [3]: 4% and 8% | Population Mitochondria Different-Phenotype (%) [3]: 0% and 1% | Population Mitotic Cells (%) [3]: 52% and 60% | Population Normal (%) [3]: 100% | Population Pyknosed Nuclei (%) [3]: 13% and 17% | Population Tubulin-Different-Phenotype (%) [3]: 17% and 12% | Total Cell Count [3]: 157 and 140 | Population Apoptotic (%) [4]: 75% and 46% | Population Fragmented Nuclei (%) [4]: 9% and 14% | Population Healthy Nuclei (%) [4]: 84% and 76% | Population Hoechst High Intensity Objects (%) [4]: 0% | Population Membrane Permeable-Phenotype (%) [4]: 5% and 1% | Population Mitochondria Different-Phenotype (%) [4]: 0% and 3% | Population Mitotic Cells (%) [4]: 25% and 53% | Population Normal (%) [4]: 99% and 100% | Population Pyknosed Nuclei (%) [4]: 5% and 8% | Population Tubulin-Different-Phenotype (%) [4]: 11% and 8% | Total Cell Count [4]: 135 and 171 | Population Apoptotic (%) [5]: 65% and 57% | Population Fragmented Nuclei (%) [5]: 16% and 13% | Population Healthy Nuclei (%) [5]: 69% and 71% | Population Hoechst High Intensity Objects (%) [5]: 0% | Population Membrane Permeable-Phenotype (%) [5]: 4% and 7% | Population Mitochondria Different-Phenotype (%) [5]: 0% | Population Mitotic Cells (%) [5]: 34% and 42% | Population Normal (%) [5]: 100% and 99% | Population Pyknosed Nuclei (%) [5]: 13% and 14% | Population Tubulin-Different-Phenotype (%) [5]: 14% and 7% | Total Cell Count [5]: 173 and 142 | Population Apoptotic (%) [6]: 100% and 54% | Population Fragmented Nuclei (%) [6]: 13% and 14% | Population Healthy Nuclei (%) [6]: 82% and 79% | Population Hoechst High Intensity Objects (%) [6]: 0% | Population Membrane Permeable-Phenotype (%) [6]: 3% and 1% | Population Mitochondria Different-Phenotype (%) [6]: 0% | Population Normal (%) [6]: 100% | Population Pyknosed Nuclei (%) [6]: 3% and 6% | Population Tubulin-Different-Phenotype (%) [6]: 7% and 5% | Total Cell Count [6]: 152 and 175
